This passage reports LD50 and Ratio results from ChEMBL document CHEMBL3045934, “Acaricidal activity of constituents identified in Foeniculum vulgare fruit oil against Dermatophagoides spp. (Acari: Pyroglyphidae)” (J Agric Food Chem, 2004).

Each structure is given as a SMILES string.

Series [1] deals with Dermatophagoides pteronyssinus. Description: Acaricidal activity against 7 to 10 day-old Dermatophagoides pteronyssinus adult after 24 hr by microscopy. It is filed as functional. Summed up:
(§1)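 Mites exposed by direct contact in a lidded container, held at 25 ± 1 °C, 75% relative humidity, in darkness. Mortality scored 24 h after treatment under a binocular microscope (20×). Untreated controls run alongside. Three replicates per treatment. LD50 derived by probit analysis.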

For series [2], the system named is Dermatophagoides farinae. Put plainly: Acaricidal activity against 7 to 10 day-old Dermatophagoides farinae adult after 24 hr by microscopy. It is filed as functional. Summed up: as §1
The test system of series [3] is Dermatophagoides pteronyssinus. Put plainly: Ratio of benzyl benzoate LD50 to compound LD50 for 7 to 10 day-old Dermatophagoides pteronyssinus adult after 24 hr by microscopy. It is filed as functional.
In series [4] the test system is Dermatophagoides farinae. Put plainly: Ratio of benzyl benzoate LD50 to compound LD50 for 7 to 10 day-old Dermatophagoides farinae adult after 24 hr by microscopy. The class given is functional.
A short description of series [5]: Acute toxicity in po dosed Rattus norvegicus (rat). It is filed as organism-based. To be noted: in vivo.

For `COc1ccc(C=O)cc1`, the LD50 is recorded as 10.1 mg/m2 in series [1] and 11.3 mg/m2 in the series on Dermatophagoides farinae [2]. Further, the Ratio in series [3] came to 6.7; in the series on Dermatophagoides farinae [4] it was 7.9.
Turning to `CC12CCC(C1)C(C)(C)C2=O` (centres undefined) [FENCHONE], the LD50 in series [5] was found to be 6160 mg/kg.
Take `CC1(C)C(=O)[C@]2(C)CCC1C2` [(-)-FENCHONE]: the LD50 in series [1] was found to be 48.7 mg/m2; with Dermatophagoides farinae [2], 41.8 mg/m2. The Ratio turned out to be 1.4 in series [3] and 2.1 in the series with Dermatophagoides farinae [4].
`O=C(OCc1ccccc1)c1ccccc1` [BENZYL BENZOATE]: the LD50 in series [1] stood at 67.5 mg/m2; in the series with Dermatophagoides farinae [2], 89.2 mg/m2.
Turning to `C=CCc1ccc(OC)cc1` [ESTRAGOLE], the LD50 in series [1] is recorded as 389.9 mg/m2; in the series with Dermatophagoides farinae [2], 413.3 mg/m2. For the same compound, the Ratio (in series [3]; with Dermatophagoides farinae [4]) was 0.2 each time.
As to `CC1(C)C(=O)[C@@]2(C)CCC1C2` [(+)-FENCHONE], the figures for the LD50 (in series [1]; with Dermatophagoides farinae [2]) were 43.2 mg/m2 and 38.9 mg/m2, respectively. Further, the values for the Ratio (in series [3]; with Dermatophagoides farinae [4]) were 1.6 and 2.3, respectively.
